Assay [1] deals with T1, Angiotensin-converting enzyme (Oryctolagus cuniculus, UniProt P12822).
T1 sequence (P12822 whole entry): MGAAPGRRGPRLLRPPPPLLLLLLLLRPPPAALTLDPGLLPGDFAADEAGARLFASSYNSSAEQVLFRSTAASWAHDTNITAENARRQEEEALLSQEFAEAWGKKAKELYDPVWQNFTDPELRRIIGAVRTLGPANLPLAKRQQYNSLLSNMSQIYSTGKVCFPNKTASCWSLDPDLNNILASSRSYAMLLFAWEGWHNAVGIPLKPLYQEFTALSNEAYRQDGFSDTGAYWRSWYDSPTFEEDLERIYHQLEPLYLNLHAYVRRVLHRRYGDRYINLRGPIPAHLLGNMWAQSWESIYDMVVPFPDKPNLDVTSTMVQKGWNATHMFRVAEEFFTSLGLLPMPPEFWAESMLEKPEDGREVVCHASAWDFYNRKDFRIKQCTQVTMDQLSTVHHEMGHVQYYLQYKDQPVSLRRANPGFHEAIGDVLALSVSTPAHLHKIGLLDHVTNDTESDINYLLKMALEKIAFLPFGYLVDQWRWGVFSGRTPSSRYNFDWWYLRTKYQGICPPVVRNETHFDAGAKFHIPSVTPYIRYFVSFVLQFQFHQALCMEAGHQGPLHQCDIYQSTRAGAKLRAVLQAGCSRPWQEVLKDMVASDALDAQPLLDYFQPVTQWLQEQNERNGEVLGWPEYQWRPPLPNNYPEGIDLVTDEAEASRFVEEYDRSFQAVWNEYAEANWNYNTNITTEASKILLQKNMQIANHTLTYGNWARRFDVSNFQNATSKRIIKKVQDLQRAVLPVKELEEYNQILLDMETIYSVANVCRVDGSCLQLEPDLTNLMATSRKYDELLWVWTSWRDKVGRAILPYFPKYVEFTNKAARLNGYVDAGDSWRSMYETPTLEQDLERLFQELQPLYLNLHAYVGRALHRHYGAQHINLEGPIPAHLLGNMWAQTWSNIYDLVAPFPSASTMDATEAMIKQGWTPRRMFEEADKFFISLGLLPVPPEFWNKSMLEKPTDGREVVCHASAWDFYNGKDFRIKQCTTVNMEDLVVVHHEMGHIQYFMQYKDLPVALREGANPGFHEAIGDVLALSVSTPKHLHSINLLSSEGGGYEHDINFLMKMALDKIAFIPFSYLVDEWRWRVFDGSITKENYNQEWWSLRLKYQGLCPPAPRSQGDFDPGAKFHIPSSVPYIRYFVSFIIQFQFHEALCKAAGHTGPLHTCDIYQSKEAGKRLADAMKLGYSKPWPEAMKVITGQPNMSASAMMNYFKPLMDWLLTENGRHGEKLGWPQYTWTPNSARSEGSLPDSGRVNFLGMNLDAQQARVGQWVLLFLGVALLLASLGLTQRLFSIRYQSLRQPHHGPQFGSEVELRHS
Kind of assay: Tested in vitro for its inhibitory activity against angiotensin converting enzyme.

The target in assay [2] is T2, Neprilysin (Oryctolagus cuniculus, UniProt P08049).
T2 sequence (P08049 whole entry): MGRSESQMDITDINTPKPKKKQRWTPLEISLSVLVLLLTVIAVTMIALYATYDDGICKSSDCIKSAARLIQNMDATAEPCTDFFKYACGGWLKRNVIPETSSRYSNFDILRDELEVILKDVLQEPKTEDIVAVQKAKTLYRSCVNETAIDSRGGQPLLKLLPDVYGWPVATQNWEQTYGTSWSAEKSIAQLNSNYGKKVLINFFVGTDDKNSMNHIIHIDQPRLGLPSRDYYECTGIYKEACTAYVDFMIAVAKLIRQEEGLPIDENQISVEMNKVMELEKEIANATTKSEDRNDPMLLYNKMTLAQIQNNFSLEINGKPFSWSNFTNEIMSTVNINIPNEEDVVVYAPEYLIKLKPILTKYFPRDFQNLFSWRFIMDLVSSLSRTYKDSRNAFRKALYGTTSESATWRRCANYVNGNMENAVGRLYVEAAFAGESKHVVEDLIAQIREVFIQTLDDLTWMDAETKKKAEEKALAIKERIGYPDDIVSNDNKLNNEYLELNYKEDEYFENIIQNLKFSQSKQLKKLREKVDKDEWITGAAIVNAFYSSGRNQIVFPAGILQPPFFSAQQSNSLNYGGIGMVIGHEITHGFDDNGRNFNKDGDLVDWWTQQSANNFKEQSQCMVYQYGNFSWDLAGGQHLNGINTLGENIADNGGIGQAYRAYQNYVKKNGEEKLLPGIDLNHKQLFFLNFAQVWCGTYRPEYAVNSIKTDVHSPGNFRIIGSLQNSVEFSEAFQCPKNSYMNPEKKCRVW
Kind of assay: In vitro inhibitory activity against neutral endopeptidase (NEP). An outline of the steps: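 Purified rabbit kidney NEP (EC 24.11) was the enzyme source, with [³H]Leu-enkephalin as the substrate.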

Assay [3] deals with Rattus norvegicus. Kind of assay: In vivo potentiation of ANF induced hypotension in rat, following subcutaneous dose of 30 mg/kg. It counts as functional. An outline of the steps: (§1)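 Conscious male SHR (270–300 g) had caudal artery and jugular vein cannulae placed under ether. After at least 90 min of stabilization, ANF 103-125 or 99-126 was given as an iv bolus at a submaximal dose. 60–90 min later, drug or vehicle (0.2% aqueous methylcellulose with 20% Tris-HCl) was given sc. ANF was repeated 15 min after dosing, and the response was compared with vehicle controls. Values are means of four or more animals.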

The test system of assay [4] is Rattus norvegicus. Kind of assay: Tested for in vivo Antihypertensive activity in DOCA rat by giving subcutaneous dose of 30 mg/kg. The format is functional. The procedure, abridged: (§2)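 Male Sprague-Dawley rats (100–150 g) had DOCA-Na hypertension induced and were used 17–21 days later if mean BP was >150 mmHg. Rats were not fasted. Mean BP was recorded after 90-min equilibration. Dosing was sc in TRIS buffer (2 mL/kg) or po in 0.4% aqueous methylcellulose (4 mL/kg). The maximum BP fall over 4 h versus vehicle controls was taken, averaged over four or more animals.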

For assay [5], the system named is Rattus norvegicus. Kind of assay: Tested for in vivo Antihypertensive activity in DOCA rat by giving peroral dose of 30 mg/kg. It counts as functional. The settings on record: route oral. The procedure, abridged:
as §2

Assay [6] deals with Rattus norvegicus. Kind of assay: Tested for in vivo Antihypertensive activity in DOCA rat by giving peroral dose of 10 mg/kg. The settings on record: route oral. The format is functional. An outline of the steps:
as §2

The subject of assay [7] is Rattus norvegicus. Kind of assay: Tested for in vivo Antihypertensive activity in DOCA rat by giving subcutaneous dose of 3 mg/kg. It counts as functional. An outline of the steps: as §2
Assay [8] concerns Rattus norvegicus. Kind of assay: In vivo potentiation of ANF Induced Hypotension in rat was determined by giving subcutaneous dose of 10 mg/kg. It counts as functional. The procedure, abridged:
as §1

Assay [9] relates to Rattus norvegicus. Kind of assay: Tested for in vivo Antihypertensive activity in DOCA rat by giving peroral dose of 3 mg/Kg. The format is functional. An outline of the steps:
as §2

Assay [10] deals with Rattus norvegicus. Kind of assay: Tested for in vivo Antihypertensive activity in DOCA rat by giving subcutaneous dose of 10 mg/kg. The format is functional. An outline of the steps:
as §2

Usually IC50 stands for the concentration needed to halve the response being measured. A low value points to inhibition by little substance. Consider `Cc1ccc(CSC[C@@H](NC(=O)[C@H](CS)Cc2ccccc2)C(=O)O)cc1`, for which the values for the IC50 in [1] and in assay [2] were 1200 nM and 20 nM, respectively. Also, the Delta blood pressure was determined as 48 mmHg in assay [3], 33 mmHg in assay [4] and 28 mmHg in assay [5].
In the case of `CC(C)(C)SC[C@@H](NC(=O)[C@@H](CS)Cc1ccccc1)C(=O)O`, the IC50 in [1] was 170 nM; in assay [2], 49 nM. The Delta blood pressure in assay [3] was found to be 25 mmHg; in assay [5], 17 mmHg.
With `Cc1ccc(CSC[C@@H](NC(=O)[C@H](CS)Cc2ccccc2)C(N)=O)cc1`, the Delta blood pressure in [6] stood at 46 mmHg; in assay [7], 17 mmHg; in assay [3], 17 mmHg. The IC50 in assay [2] was > 300 nM.
Consider `CSC[C@@H](NC(=O)[C@@H](CS)Cc1ccccc1)C(=O)O`, for which the IC50 in assay [1] turned out to be 77 nM; in assay [2], 1.5 nM. Besides, the figures for the Delta blood pressure in assay [3] and in assay [5] were 30 mmHg and 0 mmHg, respectively.
Turning to `CSCC[C@@H](NC(=O)C(CS)Cc1ccccc1)C(=O)O` (some centres not stated), the IC50 stood at 120 nM in assay [1] and 4 nM in assay [2]. The Delta blood pressure in [3] turned out to be 25 mmHg; in [4] it was 42 mmHg; in [5] it was 18 mmHg.
In the case of `C[C@H](CS)C(=O)N[C@H](CSCc1ccccc1)C(=O)O`, the IC50 turned out to be 58 nM in [1] and 46 nM in [2]. Also, the Delta blood pressure is on record as 19 mmHg in [3] and 0 mmHg in [4].
In the case of `CSCC[C@@H](NC(=O)[C@@H](CSC(C)=O)Cc1ccccc1)C(=O)O`, the Delta blood pressure in assay [4] stood at 48 mmHg.
As to `CC(=O)SC[C@@H](Cc1ccccc1)C(=O)N[C@H](CSCc1ccc(C)cc1)C(=O)O`, the Delta blood pressure is recorded as 42 mmHg in assay [8] and 48 mmHg in assay [4].
Turning to `CSCC[C@@H](NC(=O)C1(CS)CCCC1)C(=O)O`, the results for the IC50 in [1] and in [2] were 700 nM and 3.5 nM, respectively. In [4], this molecule gave a Delta blood pressure of 24 mmHg.
With `O=C(N[C@H](CSCc1ccccc1)C(=O)O)[C@@H](CS)Cc1ccc(Cl)cc1`, the values for the IC50 in [1] and in [2] were 44 nM and 3 nM, respectively. The Delta blood pressure in assay [3] was determined as 19 mmHg; in [5] it was 20 mmHg.
For `Cc1ccc(CSC[C@@H](NC(=O)[C@@H](CS)Cc2ccccc2)C(=O)O)cc1`, the values for the IC50 in [1] and in assay [2] were 19 nM and 11 nM, respectively. In addition, the results for the Delta blood pressure in [3] and in assay [4] were 48 mmHg and 17 mmHg, respectively.
With `CSCC[C@@H](NC(=O)[C@@H](CSC(=O)c1ccccc1)Cc1ccccc1)C(N)=O`, the Delta blood pressure in assay [4] is given as 0 mmHg.
On to `CC(=O)SC[C@H](Cc1ccccc1)C(=O)N[C@H](CSCc1ccc(C)cc1)C(N)=O`, for which the Delta blood pressure in assay [6] and in [8] was 0 mmHg throughout.
With `CSCC[C@@H](NC(=O)[C@@H](CSC(C)=O)Cc1ccccc1)C(N)=O`, the Delta blood pressure in [9] came to 39 mmHg; in assay [3] it was 23 mmHg.
On to `O=C(N[C@H](CSCc1ccccc1)C(=O)O)[C@@H](CS)Cc1ccccc1`, for which the IC50 is 24 nM in [1] and 9 nM in assay [2]. Further, the Delta blood pressure was 17 mmHg in assay [10], 35 mmHg in [3] (30 mg/kg) and 30 mmHg in [4].
Take `CSCC[C@@H](NC(=O)C(CSC(C)=O)Cc1ccccc1)C(=O)N1CCCCC1` (some centres not stated): the Delta blood pressure is 3 mmHg in [7], 32 mmHg in assay [10] and 38 mmHg in [3].
As for `O=C(N[C@H](CSCc1ccccc1)C(=O)O)C(CS)Cc1ccccc1` (single isomer, unassigned), the IC50 in assay [1] was determined as 1250 nM; in assay [2], 14 nM. In addition, the Delta blood pressure in assay [3] (30 mg/kg) is listed as 19 mmHg; in [5], 18 mmHg.

The record behind these values is ChEMBL document CHEMBL1127600, “Mercaptoacyl amino acid inhibitors of atriopeptidase. 1. Structure-activity relationship studies of methionine and S-alkylcysteine derivatives” (J Med Chem, 1994).
